Active and inactive are the calls of the source. The calls are words filed in the database; no cut-off is given here.

For series [1], the system named is HeLa. Put plainly: Cytotoxicity against human HeLa cells after 24 hrs by MTT assay. Type of series: functional, cell-based. An outline of the steps: (§1)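 Cells seeded at 25000 per well and held 24 h at 37 °C in 5% CO2. Medium was then renewed and compounds added at increasing concentrations (DMSO 0.1%, or water for topotecan) for 24 h. MTT solution (5 mg/mL) was added for 3 h at 37 °C, then absorbance read at 570 nm, corrected at 630 nm. IC50 in µM.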
On the technique in general: Tetrazolium dyes change colour on reduction, which living cells bring about.

Series [2] is described as follows: Cytotoxicity against human Caco2 cells after 24 hrs by MTT assay. Format: functional, cell-based. The following applies: Caco-2, 24 h.
Series [3] concerns A-375. Put plainly: Cytotoxicity against human A375 cells after 24 hrs by MTT assay. The following applies: A-375, 24 h. Type of series: functional, cell-based. Put shortly:
as §1

The subject of series [4] is Jurkat. Put plainly: Cytotoxicity against human Jurkat cells after 24 hrs by MTT assay. Format: functional, cell-based. Put shortly: as §1
Series [5] has as its system MDA-MB-231. Put plainly: Cytotoxicity against human MDA-MB-231 cells after 24 hrs by MTT assay. Type of series: functional, cell-based. The following applies: MDA-MB-231, 24 h. An outline of the steps:
as §1

The test system of series [6] is Caco-2. Put plainly: Induction of apoptosis in human Caco2 cells assessed as vital cells at 0.05 uM after 24 hrs by Annexin V/propidium iodide staining-based flow cytometric analysis (reference value: 96.67 +/- 1.02%). Type of series: functional. Background: Flow cytometry measures light scatter and fluorescence of single cells or particles in a stream.
Series [7] has as its system Caco-2. Description: Induction of apoptosis in human Caco2 cells assessed as vital cells at 0.5 uM after 24 hrs by Annexin V/propidium iodide staining-based flow cytometric analysis (reference value: 96.67 +/- 1.02%). Type of series: functional.
Series [8] relates to Caco-2. Put plainly: Induction of apoptosis in human Caco2 cells assessed as vital cells at 0.05 uM after 48 hrs by Annexin V/propidium iodide staining-based flow cytometric analysis (reference value: 96.67 +/- 1.02%). Type of series: functional.
Series [9] relates to Caco-2. Description: Induction of apoptosis in human Caco2 cells assessed as vital cells at 0.5 uM after 48 hrs by Annexin V/propidium iodide staining-based flow cytometric analysis (reference value: 96.67 +/- 1.02%). Type of series: functional.
For series [10], the system named is Caco-2. Put plainly: Induction of apoptosis in human Caco2 cells assessed as early apoptotic cells at 0.05 uM after 24 hrs by Annexin V/propidium iodide staining-based flow cytometric analysis (reference value: 0.72 +/- 0.03%). Format: functional.
Series [11] concerns Caco-2. Put plainly: Induction of apoptosis in human Caco2 cells assessed as early apoptotic cells at 0.5 uM after 24 hrs by Annexin V/propidium iodide staining-based flow cytometric analysis (reference value: 0.72 +/- 0.03%). Format: functional.
Series [12] relates to Caco-2. Description: Induction of apoptosis in human Caco2 cells assessed as early apoptotic cells at 0.05 uM after 48 hrs by Annexin V/propidium iodide staining-based flow cytometric analysis (reference value: 0.72 +/- 0.03%). Type of series: functional.
Series [13] has as its system Caco-2. Description: Induction of apoptosis in human Caco2 cells assessed as early apoptotic cells at 0.5 uM after 48 hrs by Annexin V/propidium iodide staining-based flow cytometric analysis (reference value: 0.72 +/- 0.03%). Format: functional.
Series [14] relates to Caco-2. Put plainly: Induction of apoptosis in human Caco2 cells assessed as late apoptotic cells at 0.05 uM after 24 hrs by Annexin V/propidium iodide staining-based flow cytometric analysis (reference value: 2.20 +/- 0.77%). Type of series: functional.
Series [15] has as its system Caco-2. Put plainly: Induction of apoptosis in human Caco2 cells assessed as late apoptotic cells at 0.5 uM after 24 hrs by Annexin V/propidium iodide staining-based flow cytometric analysis (reference value: 2.20 +/- 0.77%). Format: functional.
The test system of series [16] is Caco-2. Put plainly: Induction of apoptosis in human Caco2 cells assessed as late apoptotic cells at 0.05 uM after 48 hrs by Annexin V/propidium iodide staining-based flow cytometric analysis (reference value: 2.20 +/- 0.77%). Format: functional.
In series [17] the test system is Caco-2. Description: Induction of apoptosis in human Caco2 cells assessed as late apoptotic cells at 0.5 uM after 48 hrs by Annexin V/propidium iodide staining-based flow cytometric analysis (reference value: 2.20 +/- 0.77%). Format: functional.
Series [18] deals with Caco-2. Put plainly: Induction of apoptosis in human Caco2 cells assessed as necrotic cells at 0.05 uM after 24 hrs by Annexin V/propidium iodide staining-based flow cytometric analysis (reference value: 0.41 +/- 0.02%). Format: functional.
Series [19] relates to Caco-2. Put plainly: Induction of apoptosis in human Caco2 cells assessed as necrotic cells at 0.5 uM after 24 hrs by Annexin V/propidium iodide staining-based flow cytometric analysis (reference value: 0.41 +/- 0.02%). Type of series: functional.
In series [20] the test system is Caco-2. Put plainly: Induction of apoptosis in human Caco2 cells assessed as necrotic cells at 0.05 uM after 48 hrs by Annexin V/propidium iodide staining-based flow cytometric analysis (reference value: 0.41 +/- 0.02%). Format: functional.
In series [21] the test system is Caco-2. Description: Induction of apoptosis in human Caco2 cells assessed as necrotic cells at 0.5 uM after 48 hrs by Annexin V/propidium iodide staining-based flow cytometric analysis (reference value: 0.41 +/- 0.02%). Type of series: functional.
Series [22] relates to A-375. Description: Induction of apoptosis in human A375 cells assessed as inhibition of DNA synthesis at 0.8 to 1.6 uM after 24 hrs by BrdU staining-based ELISA. Format: functional, cell-based. Put shortly:
(§2)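 BrdU colorimetric cell proliferation ELISA. Cells seeded at 25,000 per well, compounds added 24 h after seeding and incubated 24 h. Cells fixed and the immunoassay run per kit. Absorbance read at 370-492 nm over 3 intervals of 5 min; absorbance difference proportional to BrdU incorporation. Mean of three separate experiments in triplicate, compared with untreated control.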

In series [23] the test system is HeLa. Description: Induction of apoptosis in human HeLa cells assessed as inhibition of DNA synthesis at 0.8 to 1.6 uM after 24 hrs by BrdU staining-based ELISA. Format: functional, cell-based. An outline of the steps:
as §2
(Uptake of a labelled nucleoside into DNA is a usual measure of proliferation.)

For series [24], the system named is MDA-MB-231. Description: Induction of apoptosis in human MDA-MB-231 cells assessed as inhibition of DNA synthesis at 0.8 to 1.6 uM after 24 hrs by BrdU staining-based ELISA. Format: functional, cell-based. Put shortly: as §2
Series [25] concerns A-375. Description: Induction of apoptosis in human A375 cells assessed as p53 phosphorylation at Ser15 by Western blotting analysis. Type of series: functional, cell-based. Put shortly: (§3)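 Cells treated 24 h. About 10^6 cells lysed on ice 15 min in Hepes pH 7.4/Triton X-100 buffer with phosphatase and protease inhibitors, then spun 13,000 × g. 30 µg protein run on 12% SDS-PAGE and blotted to nitrocellulose. Primary anti-phospho-p53 (Ser15) and anti-p53 at 1:1000 for 2 h at room temperature, then HRP secondary and ECL densitometry. Results referred to untreated control.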

Series [26] has as its system HeLa. Put plainly: Induction of apoptosis in human HeLa cells assessed as p53 phosphorylation at Ser15 by Western blotting analysis. Type of series: functional, cell-based. Put shortly:
as §3

Series [27] relates to MDA-MB-231. Description: Induction of apoptosis in human MDA-MB-231 cells assessed as p53 phosphorylation at Ser15 by Western blotting analysis. Format: functional, cell-based. Put shortly: as §3
The nature of series [28]: Effective permeability from apical to basolateral side in human Caco2 cells at 50 uM after 15 to 90 mins by HPLC analysis. The following applies: Caco-2, read-out: Peff. Format: ADME, cell-based. Put shortly: (§4)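 Caco-2 monolayers grown 19-22 days on polycarbonate transwell inserts (4.2 cm², 0.4 µm pore) at 37 °C, 5% CO2; TEER checked before and after each run. Compound added to donor side at 37 °C, 50 rpm. Receiver sampled at 15, 30, 60 and 90 min; donor sampled at start and end. HPLC analysis. Sodium azide, when used, placed on both sides. Three independent experiments.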

Series [29] in a line: Effective permeability from basolateral to apical side in human Caco2 cells at 50 uM after 15 to 90 mins by HPLC analysis. Format: ADME, cell-based. The following applies: Caco-2, read-out: Peff. An outline of the steps:
as §4

Series [30] is described as follows: Effective permeability from apical to basolateral side in human Caco2 cells at 50 uM after 15 to 90 mins by HPLC analysis in presence of sodium azide. The following applies: Caco-2, with sodium azide, read-out: Peff. Format: ADME, cell-based. Put shortly: as §4
The nature of series [31]: Effective permeability from basolateral to apical side in human Caco2 cells at 50 uM after 15 to 90 mins by HPLC analysis in presence of sodium azide. Format: ADME, cell-based. The following applies: Caco-2, with sodium azide, read-out: Peff. An outline of the steps:
as §4

Series [32] can be described thus: Permeability from apical to basolateral side in human Caco2 cells at 5 to 50 uM after 15 to 90 mins by HPLC analysis. Format: ADME, cell-based. The following applies: caco-2, 50 µM. Put shortly: as §4
Series [33] in a line: Permeability from basolateral to apical side in human Caco2 cells at 5 to 50 uM after 15 to 90 mins by HPLC analysis. Type of series: ADME, cell-based. The following applies: caco-2, 50 µM. Put shortly: as §4
For series [34], the species on record is Homo sapiens. Put plainly: Activity at Pgp transporter (unknown origin).
The nature of series [35]: Effective permeability in Wistar rat small intestine at 50 uM measured after 5 mins in every 5 min interval up to 30 mins. Format: ADME, tissue-based. The following applies: not told, read-out: Peff. Put shortly: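 In situ intestinal perfusion in male Wistar rats fasted 2 h with water allowed. Anaesthesia with diazepam (1.67 mg/kg), ketamine (50 mg/kg) and atropine (1 mg/kg); animals kept at 37 °C. Perfusate sampled every 5 min from 5 to 30 min; absorption rate constant and Peff derived.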

Series [36] deals with Small intestine. Put plainly: Effective permeability in Wistar rat small intestine assessed as absorption rate coefficient at 50 uM measured after 5 mins in every 5 min interval up to 30 mins. Type of series: ADME, tissue-based. An outline of the steps: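 Male Wistar rats fasted 2 h with water available, then anaesthetised with diazepam (1.67 mg/kg), ketamine (50 mg/kg) and atropine (1 mg/kg) and kept at 37°C on a heated surface. In situ intestinal perfusion. Perfusate sampled from 5 min at 5 min intervals up to 30 min. Absorption rate constant (Ka) and Peff derived.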

With `CC[C@@]1(O)C(=O)OCc2c1cc1n(c2=O)Cc2cc3c4c(ccc3nc2-1)OCOC4`, the half-inhibitory concentration (IC50) (in general, the concentration that gives 50% inhibition) was found to be 345 nM in series [1]; 104 nM in series [2]; 186 nM in series [3]; 124 nM in series [4]; 476 nM in [5]. The Activity in [6] came out at 61.56%; in series [7], 47.78%; in series [8], 57%; in series [9], 37.04%; in series [10], 11.8%; in [11], 8.16%. For the same compound, the Activity was 3.56% in [12]; 3.68% in [13]; 24.72% in series [14]; 42.88% in series [15]; 33.54% in series [16]; 56.08% in [17]. Further, the Activity in series [18] is reported as 1.92%; in series [19] it was 1.18%; in series [20], 5.9%; in series [21], 3.2%. For the same compound, the outcome in series [22], in series [23], in [24], in series [25] and in [27] was Active. The result in [26] and in series [34] was inactive. Besides, the Papp A→B at 50 µM in series [28] worked out at 10 ×10⁻⁶ cm/s; in [30], 8.05 ×10⁻⁶ cm/s. Also, the Papp B→A at 50 µM turned out to be 9.84 ×10⁻⁶ cm/s in series [29] and 9.73 ×10⁻⁶ cm/s in series [31]. The permeability result in series [32] and in series [33] was “permeable” throughout. The Papp at 5 min, 50 µM in [35] came out at 93.8 ×10⁻⁶ cm/s. In addition, the Ka in [36] is 3.78 h⁻¹.

In the case of `COCCc1ccc(OCC(O)CNC(C)C)cc1` (centres undefined) [METOPROLOL], the Papp A→B at 50 µM in series [28] worked out at 23 ×10⁻⁶ cm/s. Moreover, the Papp at 5 min, 50 µM in [35] stood at 55.3 ×10⁻⁶ cm/s. Besides, the Ka in series [36] was determined as 2.3 h⁻¹.

For the origin of these results see ChEMBL document CHEMBL3351736, “A promising camptothecin derivative: Semisynthesis, antitumor activity and intestinal permeability” (Eur J Med Chem, 2014).
